Hits are enriched below; roughly 1.4% of the tested compounds scored in any of these assays.
APOBEC3A inh: inhibitors of human APOBEC3A DNA deaminase; AID 493011; P31941; recombinant A3A, FAM/TAMRA ssDNA deamination fluorescence; inhibition, % at 20 µM; 330,000 tested, 0.41% active;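 active = at least 40% inhibition at 20 µM here, with at most 30% in a related deaminase screen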;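 note: plate controls were A3A with DMSO for no effect and wells lacking A3A enzyme for full effect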
Target sequence (P31941 whole entry, looked up): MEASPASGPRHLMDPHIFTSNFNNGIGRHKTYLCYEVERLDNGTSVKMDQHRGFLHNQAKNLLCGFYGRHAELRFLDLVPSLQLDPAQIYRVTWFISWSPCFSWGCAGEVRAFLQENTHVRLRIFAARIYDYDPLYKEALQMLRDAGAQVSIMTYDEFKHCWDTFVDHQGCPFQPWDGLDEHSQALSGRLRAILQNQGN
HKDC1 inh: blocks human hexokinase HKDC1 activity | recombinant HKDC1, G6PDH/diaphorase resazurin coupled fluorescence | inhibition, % at 20 µM | 340,000 tested, 0.16% active | AID 493160;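 active = inhibition above about 35% when tested at 20 µM, limit read from the data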;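 note: plate controls were DMSO wells with enzyme for no effect and DMSO wells lacking enzyme for full effect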
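Incubation: 90 min at room temperature in dark / Material: recombinant HKDC1 (HK5) hexokinase enzyme, produced in-house / Quantity: enzyme 5 µg/mL final / Compound: one dose of 20 µM, 1% DMSO / Reagent: glucose and ATP substrates / Buffer or medium: Tris pH 8.0 buffer with MgCl2, Tween-20, BSA, BME / Technique: resorufin fluorescence at 613 nm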
hiPSC survival: increases survival of single human iPS cells | hiPSC single-cell survival, ATPlite luminescence; 100% = ROCK inhibitor wells, 0% = DMSO | survival enhancement, % at 20 µM | 360,000 tested, 0.044% active | AID 602274; in the data active = survival enhancement above about 18%;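 note: cells exposed to compounds for 16 hours before the ATP read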
PfG6PD inh: PfG6PD (Plasmodium falciparum) enzyme inhibition; PfGluPho enzyme, NADPH resazurin-diaphorase fluorescence; inhibition, % at 20 µM; 350,000 tested, 0.78% active; AID 504690;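 active = inhibition reaching at least a set limit at 20 µM in the primary screen, cut at about 59% in these data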;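 note: 0% = DMSO wells with substrate and 100% = DMSO wells lacking glucose-6-phosphate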
APOBEC3G inh: APOBEC3G (human) deaminase inhibition | Q9HC16 | recombinant A3G, ssDNA deamination FAM/TAMRA fluorescence | inhibition, % at 20 µM | 330,000 tested, 0.28% active;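 active = inhibition of at least 40% at 20 µM, with no more than 30% in the related APOBEC3A deaminase screen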;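 note: plate controls were DMSO wells with A3G for no effect and wells lacking A3G enzyme for full effect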
APOBEC3A confirm: APOBEC3A (human) deaminase inhibition, confirmed; inhibition, % at 20 µM; AID 493151; 1,400 tested, 63% active; shares compounds with APOBEC3A inh; recombinant A3A, ssDNA deaminase UDG fluorescence assay;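 active = inhibition reaching a set limit, 80% of the first screen's cutoff, at 20 µM in any replicate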;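 note: plate controls were DMSO wells with A3A for no effect and wells lacking A3A enzyme for full effect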
UDG ctr A3A: UDG inhibition in APOBEC3A counter-screen. AID 504714. inhibition, % at 20 µM. shares compounds with APOBEC3A inh. UDG counterscreen, FAM/TAMRA uracil oligo fluorescence. 1,000 tested, under 10 active; call rule not given here
* marks the source's active call; other numbers are inactive results.

How did CCc1ccc(NC(=O)c2ccc(-n3cncn3)c([N+](=O)[O-])c2)cc1 do in these assays?
APOBEC3A inh: 41*; HKDC1 inh: 4; hiPSC survival: 0; PfG6PD inh: 18; APOBEC3G inh: 15; APOBEC3A confirm: 5

Results for C/C(=C\C(=O)c1ccc(Cl)s1)N(C)C ?
APOBEC3A inh: -5; HKDC1 inh: -3; hiPSC survival: 0; PfG6PD inh: 5; APOBEC3G inh: -6

What do the screens show for `CC(C)[C@H](NC(=O)Cc1ccccc1)C(=O)OCc1cc(=O)n2c(n1)sc1ccccc12`?
APOBEC3A inh: 43*; HKDC1 inh: 16; hiPSC survival: 3; PfG6PD inh: -11; APOBEC3G inh: 8; APOBEC3A confirm: 30

What do the screens show for `CCOC(=O)CN1C(=O)S/C(=C\c2ccc(-c3ccc(C(=O)O)c(Cl)c3)o2)C1=O`?
APOBEC3A inh: 58*; HKDC1 inh: 8; hiPSC survival: 0; PfG6PD inh: -4; APOBEC3G inh: 16; APOBEC3A confirm: 40*; UDG ctr A3A: -12

What do the screens show for `O=C(O)Cc1ccc(S(=O)(=O)N2CCCC2)s1`?
APOBEC3A inh: 49*; HKDC1 inh: 1; hiPSC survival: -2; PfG6PD inh: -6; APOBEC3G inh: 7; APOBEC3A confirm: 51*; UDG ctr A3A: -2

How did CC(C)(C)OC(=O)N1CC(O)CC1C(=O)OCC(=O)c1ccc(-c2ccccc2)cc1 (stereo not drawn) do in these assays?
APOBEC3A inh: 83*; HKDC1 inh: -8; hiPSC survival: -1; PfG6PD inh: 13; APOBEC3G inh: 26; APOBEC3A confirm: 71*; UDG ctr A3A: -1

What do the screens show for `CC1CC(OCC(O)C[N+]2(C)CCOCC2)CC(C)(C)C1` (stereo not drawn)?
APOBEC3A inh: 62*; HKDC1 inh: -8; hiPSC survival: -2; PfG6PD inh: -2; APOBEC3G inh: 18; APOBEC3A confirm: 69*; UDG ctr A3A: 4

How did C[N+](C)(C)C/C=C1/COCO1 do in these assays?
APOBEC3A inh: 48*; HKDC1 inh: -6; hiPSC survival: -1; PfG6PD inh: -14; APOBEC3G inh: 18; APOBEC3A confirm: 76*; UDG ctr A3A: 4

Results for O=C1NN=C2CCCCCCC12 (stereo not drawn) ?
hiPSC survival: -2; PfG6PD inh: -21

What do the screens show for `CCOC(=O)c1cc(-c2ccccc2)sc1NC(=O)C(C)C`?
APOBEC3A inh: -5; HKDC1 inh: -12; hiPSC survival: -1; PfG6PD inh: 15; APOBEC3G inh: -8

How did Cc1ccc(S(=O)(=O)NNc2c3ccccc3nc3ccc(Cl)cc23)cc1 do in these assays?
hiPSC survival: -3; PfG6PD inh: 31

Results for O=C(O)C1CC(c2ccccc2)=NO1 (stereo not drawn) ?
APOBEC3A inh: 6; HKDC1 inh: 5; hiPSC survival: 1; PfG6PD inh: -7; APOBEC3G inh: 5

What do the screens show for `COc1cc(/C=C/c2cc[n+](C)cc2)ccc1OCC(=O)Nc1ccc(Cl)c(Cl)c1`?
APOBEC3A inh: 81*; HKDC1 inh: 12; hiPSC survival: 1; PfG6PD inh: 21; APOBEC3G inh: 13; APOBEC3A confirm: 78*; UDG ctr A3A: 4

How did C=C(C)C(=O)Oc1ccc(N=Nc2ccc(C)cc2)ccc1=O do in these assays?
HKDC1 inh: 9; hiPSC survival: -2; PfG6PD inh: 8

What do the screens show for `CCn1cc(-c2cc(C(F)(F)F)n3nc(C(=O)O)cc3n2)c(C)n1`?
APOBEC3A inh: 54*; HKDC1 inh: -3; hiPSC survival: -3; PfG6PD inh: 1; APOBEC3G inh: -11; APOBEC3A confirm: 29*; UDG ctr A3A: -32

What do the screens show for `COc1ccc(/C=N/N2C(C)CCCC2C)cc1OC` (stereo not drawn)?
APOBEC3A inh: 3; HKDC1 inh: -1; hiPSC survival: 0; PfG6PD inh: 4; APOBEC3G inh: -4

Compound activity deposited in PubChem by Sanford-Burnham Center for Chemical Genomics.
